Source: ChEMBL document CHEMBL1141647, “Novel ofloxacin derivatives: synthesis, antimycobacterial and toxicological evaluation” (Bioorg Med Chem Lett, 2008)
≈ marks a conversion by molar mass, not a printed value.

Legend:
[1] = tested on: Vero; assay: Cytotoxicity against african green monkey Vero cells after 72 hrs by MTT assay; type: cell-based; details: Chlorocebus sabaeus
Method in brief: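 Vero cells exposed for 72 h; tested up to 62.5 µg/mL. Viability was read as cellular conversion of MTT to formazan, and IC50 was reported in µM.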

[2] = tested on: Mycobacterium tuberculosis; assay: Antimycobacterial activity against Mycobacterium tuberculosis H37Rv by agar dilution method; type: functional
Method in brief: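 MIC99 was taken as the lowest concentration giving complete inhibition of bacterial growth.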

[3] = tested on: Mycobacterium tuberculosis; assay: Antimycobacterial activity against Mycobacterium tuberculosis ATCC 35801 infected CD1 mouse lungs assessed as viable organisms at 25 mg/kg, ip after 35 days relative to control; type: functional; details: route intraperitoneal
Method in brief: (§1)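 CD-1 mice infected intravenously with M. tuberculosis ATCC 35801; intraperitoneal treatment started 10 days after inoculation and continued for 10 days. At 35 days postinfection, spleens and right lungs were removed aseptically and viable organisms counted (log CFU). Counts were compared with vehicle-treated controls.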

[4] = tested on: Mycolicibacterium smegmatis; assay: Antimycobacterial activity against Mycobacterium smegmatis ATCC 14468 by agar dilution method; type: functional
Method in brief: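 MC² (M. smegmatis) growth inhibition; MIC99 taken as the lowest concentration giving complete inhibition of bacterial growth, in µM.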

[5] = tested on: Mycobacterium tuberculosis; assay: Antimycobacterial activity against Mycobacterium tuberculosis ATCC 35801 infected CD1 mouse spleen assessed as viable organisms at 25 mg/kg, ip after 35 days relative to control; type: functional; details: route intraperitoneal; method in brief: as §1

For `NNC(=O)c1ccncc1` [ISONIAZID], the IC50 [1] was greater than 456 µM, the MIC99 [2] was 0.36 µM (≈ 0.0494 µg/mL) and the Log10 cfu [3] was 5.86. For the same compound, the MIC99 [4] was 45.6 µM (≈ 6.25 µg/mL) and the Log10 cfu [5] was 4.71.
